According to article PMC3562655 (Journal of bone and mineral research : the official journal …, 2013):

Key:
[1] = target: T1, purified recombinant human PHOSPHO1 (Homo sapiens, UniProt Q8TCT1); assay: PHOSPHO1 inhibition, Biomol Green colorimetric phosphate release assay; assay type: biochemical; conditions: for IC50: pH 6.7, 60 min room temperature
T1 sequence (Q8TCT1 1-292 isoform Q8TCT1-3): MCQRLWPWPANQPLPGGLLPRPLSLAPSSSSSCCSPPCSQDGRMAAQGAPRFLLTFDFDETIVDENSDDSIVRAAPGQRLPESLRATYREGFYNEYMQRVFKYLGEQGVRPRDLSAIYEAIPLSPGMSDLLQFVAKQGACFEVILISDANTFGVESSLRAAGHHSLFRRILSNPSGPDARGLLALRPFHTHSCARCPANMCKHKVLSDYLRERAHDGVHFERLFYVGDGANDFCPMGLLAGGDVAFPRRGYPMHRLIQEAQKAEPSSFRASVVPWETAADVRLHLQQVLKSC

PHOSPHO1 = target: T2, PHOSPHO1 (Homo sapiens, UniProt Q8TCT1); assay: Mechanism of PHOSPHO1 inhibition, double reciprocal plots; assay type: biochemical
T2 sequence (Q8TCT1 1-292 isoform Q8TCT1-3): T1 sequence (Q8TCT1 1-292 isoform Q8TCT1-3)

WT VSMCs = assay: Calcification assay, Alizarin Red staining of WT VSMCs; assay type: cell-based, mouse
How it was run: (§1)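 Aortic VSMCs from WT, Enpp1-/- or Phospho1-/- mice were isolated by collagenase digestion and grown in triplicate for 21 days. Medium was α-MEM with 50 µg/mL ascorbic acid plus 2.5 mmol/L β-glycerophosphate (all genotypes) or 3 mmol/L sodium phosphate (WT), changed every second day. Test compound (DMSO; final 30 µmol/L), alone or combined, was added at each change. Staining used 2% Alizarin Red (pH 4.2, 30 min RT), then 10% cetylpyridinium chloride extraction, absorbance read. Values are % of vehicle control, mean ± S.E.M.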

[2] = system: Phospho1^-/- chondrocytes; assay: Mineralization of Phospho1-/- chondrocytes; assay type: cell-based; conditions: not shown
TNAP = target: T3, TNAP (Homo sapiens, UniProt P05186); conditions: ref Ciancaglini et al. (2010), 25, 42; cited from earlier work
T3 sequence (P05186 18-502 limits assumed): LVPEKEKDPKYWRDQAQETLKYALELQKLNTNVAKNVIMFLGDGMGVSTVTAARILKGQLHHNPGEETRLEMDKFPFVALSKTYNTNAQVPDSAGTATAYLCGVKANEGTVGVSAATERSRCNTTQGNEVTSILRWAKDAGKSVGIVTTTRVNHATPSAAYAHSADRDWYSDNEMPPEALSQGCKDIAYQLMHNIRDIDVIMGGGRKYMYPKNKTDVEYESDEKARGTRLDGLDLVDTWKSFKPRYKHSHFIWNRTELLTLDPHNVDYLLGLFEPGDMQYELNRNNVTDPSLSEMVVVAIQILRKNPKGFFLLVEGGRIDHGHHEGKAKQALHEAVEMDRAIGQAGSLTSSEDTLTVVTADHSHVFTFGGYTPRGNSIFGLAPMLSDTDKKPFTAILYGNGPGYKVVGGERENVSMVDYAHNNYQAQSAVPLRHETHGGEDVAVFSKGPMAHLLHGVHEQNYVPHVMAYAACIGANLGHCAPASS

ENPP1 = target: T4, ENPP1 (Homo sapiens, UniProt P22413); conditions: cited from earlier work
T4 sequence (P22413 98-925 limits assumed): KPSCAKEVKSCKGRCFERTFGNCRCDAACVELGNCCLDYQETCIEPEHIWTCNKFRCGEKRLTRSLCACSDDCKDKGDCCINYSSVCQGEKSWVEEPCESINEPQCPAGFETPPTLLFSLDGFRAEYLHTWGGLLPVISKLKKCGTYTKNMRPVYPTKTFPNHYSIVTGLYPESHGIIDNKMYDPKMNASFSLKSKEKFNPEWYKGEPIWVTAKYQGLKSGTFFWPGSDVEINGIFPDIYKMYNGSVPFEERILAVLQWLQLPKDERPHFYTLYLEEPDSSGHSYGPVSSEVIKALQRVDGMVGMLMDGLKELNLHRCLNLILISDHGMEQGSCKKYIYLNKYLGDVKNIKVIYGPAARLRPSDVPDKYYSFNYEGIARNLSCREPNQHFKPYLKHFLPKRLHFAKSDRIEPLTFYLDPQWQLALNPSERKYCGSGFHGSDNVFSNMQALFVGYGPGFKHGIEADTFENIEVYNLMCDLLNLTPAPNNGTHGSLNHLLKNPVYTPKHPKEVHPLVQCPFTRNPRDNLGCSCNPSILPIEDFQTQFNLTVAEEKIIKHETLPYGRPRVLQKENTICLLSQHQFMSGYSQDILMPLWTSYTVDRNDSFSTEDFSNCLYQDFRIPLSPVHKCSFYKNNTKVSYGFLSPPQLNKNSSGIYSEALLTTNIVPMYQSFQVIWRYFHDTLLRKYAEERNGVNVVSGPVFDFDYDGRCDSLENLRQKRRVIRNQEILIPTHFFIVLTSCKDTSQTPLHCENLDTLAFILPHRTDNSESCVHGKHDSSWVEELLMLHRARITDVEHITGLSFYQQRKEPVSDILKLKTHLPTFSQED

Enpp1^-/- VSMCs = assay: Calcification assay, Alizarin Red staining of Enpp1-/- VSMCs; assay type: cell-based, mouse; conditions: 21 days, β-glycerophosphate, inhibitor 30 μmol/L
How it was run: as §1

Phospho1^-/- VSMCs = assay: Calcification assay, Alizarin Red staining of Phospho1-/- VSMCs; assay type: cell-based, mouse; conditions: 21 days, β-glycerophosphate, inhibitor 30 μmol/L
How it was run: as §1

Compound	IC50 ([1]; P-Cho IC50, substrate P-Cho 62.5 μmol/L) [nM]	IC50 ([1]; P-Etn IC50, substrate P-Etn 62.5 μmol/L) [nM]	Ki (PHOSPHO1) [nM]	nature of the PHOSPHO1 inhibition (PHOSPHO1; double reciprocal plots versus P-Etn)	toxicity to smooth muscle cells observed in the mineralization studies (WT VSMCs)	effect on mineralization in words (WT VSMCs; WT VSMCs, 21 days, inhibitor 30 μmol/L)	mineralization of Phospho1-/- chondrocytes [2]	inhibition of TNAP activity (TNAP)	inhibition of ENPP1 activity (ENPP1; ref Ciancaglini et al. (2010), 25, 42)	inhibition of PHOSPHO1 in point experiments ([1]; inhibitor 1, 10, 30 μmol/L, substrates P-Etn and P-Cho)	effect on mineralization in words (Enpp1^-/- VSMCs)	effect on mineralization in words (Phospho1^-/- VSMCs)	cross-inhibition of ENPP1 (ENPP1)
Cc1c(OCC(F)(F)F)ccnc1C[S+]([O-])c1nc2ccccc2[nH]1 (stereo not shown) [Lansoprazole]	60 ± 10	70 ± 10	160 ± 30	competitive	showed toxicity to smooth muscle cells	significantly inhibited mineralization	inhibited mineralization	partially inhibits	partially inhibits	–	–	–	–
COc1ccc(OC)c(S(=O)(=O)Nc2cnc3ccccc3c2)c1 [MLS-0038949]	–	–	–	–	–	–	–	–	–	selectively inhibits TNAP, but not PHOSPHO1	strongly reduced mineralization	significantly inhibited mineralization	does not cross-inhibit
